The results in this text go back to ChEMBL document CHEMBL3632575, “Structure-Activity Relationships of the Peptide Kappa Opioid Receptor Antagonist Zyklophin” (J Med Chem, 2015).

Molecules are shown by their SMILES. Calls of active or inactive are those of the source. The rule behind the calls is not given here.

For series [1], the target named is Kappa-type opioid receptor (Homo sapiens) (UniProt P41145). The series is described as follows: Agonist activity at kappa-opioid receptor (unknown origin) at 10 uM after 90 mins by [35S]GTPgammaS binding assay. Format: functional. In a few lines: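 KOR-containing membranes were incubated in duplicate with [35S]GTPγS (0.1–0.2 nM) and 10 µM peptide for 90 min at 22 °C in 50 mM HEPES, pH 7.4. Specific binding is total minus binding with 3 µM unlabeled GTPγS. Efficacy is expressed relative to the full agonist Dyn A(1-13)NH2, from at least two independent experiments.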

Series [2] in a line: Retention time of the compound by RP-HPLC. Format: physicochemical. In a few lines:
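Analytical RP-HPLC on a C18 column (5 µ, 300 Å, 4.6 × 50 mm). System 1: 5–50% acetonitrile in water, both with 0.1% TFA, over 45 min at 1 mL/min. System 2: 15–60% methanol/0.1% TFA over 45 min at 1.0 mL/min. System 3: 1–21% acetonitrile against aqueous 0.09 M TEAP, pH 2.5, over 40 min.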

Series [3] deals with Kappa-type opioid receptor (Homo sapiens) (UniProt P41145). The series can be described thus: Antagonist activity at kappa-opioid receptor (unknown origin) assessed as inhibition of DynA(1-13)-induced [35S]-GTPgammaS binding after 90 mins. Type of series: functional. In a few lines:
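Antagonism was measured in a [35S]GTPγS (0.1–0.2 nM) binding assay on KOR membranes, run in duplicate for 90 min at 22 °C in 50 mM HEPES, pH 7.4, with Dyn A(1-13)NH2 as the stimulating agonist. Specific binding is total minus binding with 3 µM GTPγS. KB was derived by Schild analysis from shifts of the agonist concentration-response curve, averaged over 2–5 independent experiments, with 95% confidence intervals.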

The target in a further series is Mu-type opioid receptor (Rattus norvegicus, UniProt P33535). The series can be described thus: Displacement of [3H]DAMGO from rat mu-opioid receptor expressed in CHO cells after 90 mins by scintillation counter. Format: cell-based. An outline of the steps:
(§1)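 Membranes from CHO cells stably expressing cloned rat KOR or MOR were incubated in triplicate with test peptide at 0.1 nM–10 µM for 90 min at 22 °C in 50 mM Tris, pH 7.4. […] Nonspecific binding was set with 10 µM unlabeled Dyn A(1-13)NH2 (KOR) or DAMGO (MOR). Ki is the mean ± S.E.M. of at least three independent experiments.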

The target in series [4] is Kappa-type opioid receptor (Rattus norvegicus) (UniProt P34975). The series is described as follows: Displacement of [3H]diprenorphine from rat kappa-opioid receptor expressed in CHO cells after 90 mins by scintillation counter relative to zyklophin. Type of series: cell-based.
Series [5] concerns the target Kappa-type opioid receptor (Rattus norvegicus, UniProt P34975). The series is described as follows: Displacement of [3H]diprenorphine from rat kappa-opioid receptor expressed in CHO cells after 90 mins by scintillation counter. Type of series: cell-based. An outline of the steps:
as §1

The species named for the next series is Rattus norvegicus. The series can be described thus: Selectivity ratio, ratio of Ki for rat mu-opioid receptor to Ki for rat kappa-opioid receptor.

Chain of Kappa-type opioid receptor (Homo sapiens) (P41145 whole entry): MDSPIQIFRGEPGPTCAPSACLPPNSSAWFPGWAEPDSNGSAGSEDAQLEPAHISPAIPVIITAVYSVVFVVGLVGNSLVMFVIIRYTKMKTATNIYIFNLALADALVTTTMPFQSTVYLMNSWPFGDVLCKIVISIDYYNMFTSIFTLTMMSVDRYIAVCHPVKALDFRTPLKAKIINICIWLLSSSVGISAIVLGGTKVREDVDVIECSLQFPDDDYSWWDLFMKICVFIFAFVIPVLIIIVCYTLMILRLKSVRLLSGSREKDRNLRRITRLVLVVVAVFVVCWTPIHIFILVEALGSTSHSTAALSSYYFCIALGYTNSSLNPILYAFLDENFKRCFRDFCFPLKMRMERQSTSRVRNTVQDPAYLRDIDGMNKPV
Chain of Kappa-type opioid receptor (P34975 whole entry): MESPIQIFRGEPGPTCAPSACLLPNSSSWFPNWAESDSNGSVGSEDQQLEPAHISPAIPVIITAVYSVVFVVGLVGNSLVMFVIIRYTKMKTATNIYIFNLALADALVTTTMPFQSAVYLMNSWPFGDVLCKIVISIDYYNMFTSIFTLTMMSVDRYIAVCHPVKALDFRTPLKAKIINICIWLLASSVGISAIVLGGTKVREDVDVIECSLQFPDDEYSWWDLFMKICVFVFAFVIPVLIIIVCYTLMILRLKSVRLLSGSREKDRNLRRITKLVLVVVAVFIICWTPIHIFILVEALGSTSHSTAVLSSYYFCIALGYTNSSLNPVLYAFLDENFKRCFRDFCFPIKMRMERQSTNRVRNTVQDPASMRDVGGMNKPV
Chain of Kappa-type opioid receptor (Rattus norvegicus) (P34975 whole entry): as above
Chain of Mu-type opioid receptor (P33535 whole entry): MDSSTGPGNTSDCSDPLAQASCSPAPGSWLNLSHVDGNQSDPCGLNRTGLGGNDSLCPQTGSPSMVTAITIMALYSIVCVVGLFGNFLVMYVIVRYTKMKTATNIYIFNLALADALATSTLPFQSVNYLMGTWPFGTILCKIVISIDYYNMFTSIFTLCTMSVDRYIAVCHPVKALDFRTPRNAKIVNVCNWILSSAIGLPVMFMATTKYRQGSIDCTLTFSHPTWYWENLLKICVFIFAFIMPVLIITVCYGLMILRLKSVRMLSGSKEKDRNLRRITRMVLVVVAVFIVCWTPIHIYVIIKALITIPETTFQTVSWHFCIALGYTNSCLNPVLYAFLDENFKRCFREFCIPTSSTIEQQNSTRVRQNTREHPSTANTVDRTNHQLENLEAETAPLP

In the case of `CN[C@@H](Cc1ccc(O)cc1)C(=O)NCC(=O)NCC(=O)N[C@@H](Cc1ccccc1)C(=O)N[C@@H]1CC(=O)NC[C@@H](C(=O)N[C@@H](CCCNC(=N)N)C(=O)N2CCC[C@H]2C(=O)N[C@@H](CCCCN)C(N)=O)NC(=O)[C@H](CCCNC(=N)N)NC(=O)[C@H](CCCNC(=N)N)NC1=O`, in series [1], the result was Active.
The same measure, in the same setting: with `C[C@H](NC(=O)[C@@H]1CNC(=O)C[C@@H](NC(=O)[C@H](Cc2ccccc2)NC(=O)CNC(=O)CNC(=O)[C@H](Cc2ccc(O)cc2)NCc2ccccc2)C(=O)N[C@@H](CCCNC(=N)N)C(=O)N[C@@H](CCCNC(=N)N)C(=O)N1)C(=O)N1CCC[C@H]1C(=O)N[C@@H](CCCCN)C(N)=O` the entry was “inactive”.
Same read-out and setting: to `C=CCN[C@@H](Cc1ccc(O)cc1)C(=O)NCC(=O)NCC(=O)N[C@@H](Cc1ccccc1)C(=O)N[C@@H]1CC(=O)NC[C@@H](C(=O)N[C@@H](CCCNC(=N)N)C(=O)N2CCC[C@H]2C(=O)N[C@@H](CCCCN)C(N)=O)NC(=O)[C@H](CCCNC(=N)N)NC(=O)[C@H](CCCNC(=N)N)NC1=O` belongs “Active”; to `N=C(N)NCCC[C@@H]1NC(=O)[C@H](CCCNC(=N)N)NC(=O)[C@H](NC(=O)[C@H](Cc2ccccc2)NC(=O)CNC(=O)CNC(=O)[C@H](Cc2ccc(O)cc2)NCC2CC2)CC(=O)NC[C@@H](C(=O)N[C@@H](CCCNC(=N)N)C(=O)N2CCC[C@H]2C(=O)N[C@@H](CCCCN)C(N)=O)NC1=O`, “Active”.
The compound `N=C(N)NCCC[C@@H]1NC(=O)[C@H](CCCNC(=N)N)NC(=O)[C@H](NC(=O)[C@H](Cc2ccccc2)NC(=O)CNC(=O)CNC(=O)[C@@H](Cc2ccc(O)cc2)NCc2ccccc2)CC(=O)NC[C@@H](C(=O)N[C@@H](CCCNC(=N)N)C(=O)N2CCC[C@H]2C(=O)N[C@@H](CCCCN)C(N)=O)NC1=O` had a Retention_time in series [2] of 17.3 min.
With `N=C(N)NCCC[C@@H]1NC(=O)[C@H](CCCNC(=N)N)NC(=O)[C@H](NC(=O)[C@H](Cc2ccccc2)NC(=O)CNC(=O)CNC(=O)[C@H](Cc2ccc(O)cc2)NC(=O)c2ccccc2)CC(=O)NC[C@@H](C(=O)N[C@@H](CCCNC(=N)N)C(=O)N2CCC[C@H]2C(=O)N[C@@H](CCCCN)C(N)=O)NC1=O`, in series [1], the outcome was Active.
Regarding `C[C@@H]1NC(=O)[C@H](CCCNC(=N)N)NC(=O)[C@H](NC(=O)[C@H](Cc2ccccc2)NC(=O)CNC(=O)CNC(=O)[C@H](Cc2ccc(O)cc2)NCc2ccccc2)CC(=O)NCC(C(=O)N[C@@H](CCCNC(=N)N)C(=O)N2CCC[C@H]2C(=O)N[C@@H](CCCCN)C(N)=O)NC1=O` (some centres undefined), the result in series [1] and in series [3] was inactive.
For the compound `C[C@@H]1NC(=O)[C@H](NC(=O)[C@H](Cc2ccccc2)NC(=O)CNC(=O)CNC(=O)[C@H](Cc2ccc(O)cc2)NCc2ccccc2)CC(=O)NC[C@@H](C(=O)N[C@@H](CCCNC(=N)N)C(=O)N2CCC[C@H]2C(=O)N[C@@H](CCCCN)C(N)=O)NC(=O)[C@H](CCCNC(=N)N)NC1=O`, the outcome in series [1] was inactive.
Consider `C[C@H](NCc1ccccc1)C(=O)NCC(=O)NCC(=O)N[C@@H](Cc1ccccc1)C(=O)N[C@@H]1CC(=O)NC[C@@H](C(=O)N[C@@H](CCCNC(=N)N)C(=O)N2CCC[C@H]2C(=O)N[C@@H](CCCCN)C(N)=O)NC(=O)[C@H](CCCNC(=N)N)NC(=O)[C@H](CCCNC(=N)N)NC1=O`, for which the outcome in series [1] was inactive.
For the compound `N=C(N)NCCC[C@@H]1NC(=O)[C@H](CCCNC(=N)N)NC(=O)[C@H](NC(=O)[C@H](Cc2ccccc2)NC(=O)CNC(=O)CNC(=O)[C@H](Cc2ccc(O)cc2)NCc2ccccc2)CC(=O)NCCC[C@@H](C(=O)N[C@@H](CCCNC(=N)N)C(=O)N2CCC[C@H]2C(=O)N[C@@H](CCCCN)C(N)=O)NC1=O`, the outcome in series [1] was Active.
In the case of `CC[C@H](C)[C@H](NC(=O)[C@H](CCCNC(=N)N)NC(=O)[C@H](CCCNC(=N)N)NC(=O)[C@@H](CC(N)=O)NC(=O)[C@H](Cc1ccccc1)NC(=O)CNC(=O)CNC(=O)[C@H](Cc1ccc(O)cc1)NCc1ccccc1)C(=O)N[C@@H](CCCNC(=N)N)C(=O)N1CCC[C@H]1C(=O)N[C@@H](CCCCN)C(N)=O`, the Ki was found to be 2.44 µM at Mu-type opioid receptor and 0.412 µM in series [5]. For the same compound, in series [4], the fold change (FC) was 0.23. In the series listed under Rattus norvegicus, the Ratio Ki came to 6.
As for `N=C(N)NCCC[C@@H]1NC(=O)[C@H](CCCNC(=N)N)NC(=O)[C@H](NC(=O)[C@H](Cc2ccccc2)NC(=O)CNC(=O)CNC(=O)[C@H](Cc2ccc(O)cc2)NCCc2ccccc2)CC(=O)NC[C@@H](C(=O)N[C@@H](CCCNC(=N)N)C(=O)N2CCC[C@H]2C(=O)N[C@@H](CCCCN)C(N)=O)NC1=O`, in series [1], the result was Active.
As to `CC1NC(=O)C[C@@H](NC(=O)[C@H](Cc2ccccc2)NC(=O)CNC(=O)CNC(=O)[C@H](Cc2ccc(O)cc2)NCc2ccccc2)C(=O)N[C@@H](CCCNC(=N)N)C(=O)N[C@@H](CCCNC(=N)N)C(=O)NC1C(=O)N[C@@H](CCCNC(=N)N)C(=O)N1CCC[C@H]1C(=O)N[C@@H](CCCCN)C(N)=O` (some centres undefined), in series [1], the outcome was Active. Further, the Ratio Ki in the series filed under Rattus norvegicus was 8.
On to `C[C@H](NC(=O)CNC(=O)CNC(=O)[C@H](Cc1ccc(O)cc1)NCc1ccccc1)C(=O)N[C@@H]1CC(=O)NC[C@@H](C(=O)N[C@@H](CCCNC(=N)N)C(=O)N2CCC[C@H]2C(=O)N[C@@H](CCCCN)C(N)=O)NC(=O)[C@H](CCCNC(=N)N)NC(=O)[C@H](CCCNC(=N)N)NC1=O`, for which the outcome in series [1] was inactive.
